The sample as a whole holds a higher share of hits than the screen did.
Lung fibro prol: blocks proliferation of human lung fibroblasts. AID 719. 85,000 compounds, 1.1% hits. LL 47 human lung fibroblast viability, ATP luminescence; active compounds read low. viability, % at 10 µM;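 active = viability at or below 50% in the single dose screen; inactive = viability above 50%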;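 also: compound exposure lasted 72 h before the ATP readout; 100% = median luminescence of untreated cell-only wells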
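Assay system: human lung fibroblast line LL 47, low passage. Input: 1,150 fibroblasts seeded per well. Times: overnight cell rest, 72 h compound treatment at 37 °C. Evaluation: % viability of median cell-only signal. Technique: luminescent ATP detection, CellTiter-Glo. Control set: cell-only wells, no compound.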
Phagocytosis inh: inhibitors of macrophage phagocytosis; J774A.1 macrophage IgG-bead phagocytosis, imaging; inhibition, % at 5 µM; 110,000 compounds, 0.07% hits;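 active = inhibition above the mean of the plate negative controls plus 5 SD, cut at about 13% in these data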;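 also: phagocytic index as fraction of beads internalized from green versus red external bead signal; plate controls were DMSO negative control for no effect and cytochalasin-D positive control for full effect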
bCat KO growth: beta-catenin-lacking colon tumor cell growth suppression; 140,000 compounds, 1.5% hits; viability, % at 10 µM; HCT116 beta-catenin knockout viability, CellTiter-Glo, 60 h; active compounds read low;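 active = viability at or under a set limit, the compound median less 4 SD, cut at about 6% in these data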;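 also: 0% = Hyamine 1622 control at 20 µM and 100% = untreated cell control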
HUVEC prolif 384: blocks proliferation of human endothelial cells. viability, % at 10 µM (by protocol). 86,000 compounds, 1.1% hits. HUVEC proliferation, CellTiter-Glo luminescence, 72 h; active compounds read low;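 active = viability at or below 30%; inactive = viability above 30%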;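 also: 100% = median luminescence of DMSO-only cell control wells on each plate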
H69AR growth 86K: growth inhibitors of human H69AR lung tumor cells. H69AR lung tumor viability, ATP luminescence, 72 h; active compounds read low. viability, % at 10 µM. 85,000 compounds, 6% hits. AID 598;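 active = viability at or below 40%; inactive = viability above 40%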;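 also: multidrug resistant small cell line overexpressing MRP-1 efflux transporter; 100% = mean luminescence of untreated control wells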
PTEN del growth: PTEN-deleted cell growth suppression | HCT116 PTEN-null viability, CellTiter-Glo, 60 h; active compounds read low | viability, % at 10 µM | 140,000 compounds, 1.2% hits | AID 827;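 active = viability at or below a set limit, 4 SD under the median of all tested compounds, cut at about 3.7% in these data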;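 also: PTEN knockout HCT116 line with beta catenin targeted HCT116 as companion control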
Numbers without * were called inactive; · = no result given.

SMILES | Lung fibro prol | Phagocytosis inh | bCat KO growth | HUVEC prolif 384 | H69AR growth 86K | PTEN del growth
Cc1[nH]nc(N=CC2=C(O)CC(C)(C)CC2=O)c1-c1ccc(Cl)cc1 | 92 | -1 | 91 | 106 | 31* | 94
Cc1c(Cc2ccc3c(c2)OCO3)sc(NC(=O)C(C)(C)C)c1C#N | 84 | -1 | 47 | 85 | 38* | 40
COc1ccc([C@@H]2[C@H]3C(=O)N(c4cccc(C(F)(F)F)c4)C(=O)[C@H]3ON2C)cc1 | · | 3 | 98 | · | · | 115
CCN1CCCC1CNC(=O)c1cc2c(-c3cccc(OC)c3)nn(C)c2s1 (centres undefined) | 70 | -2 | 2.6* | 47 | 60 | 4
N#Cc1c(N)oc(-c2ccc3c(c2)OCO3)c1-c1ccc2c(c1)OCO2 | 99 | 0 | 39 | 96 | 22* | 26
CCOC(=O)Cn1c(=O)c2c(nc(Br)n2Cc2ccc(Cl)cc2)n(C)c1=O | 87 | -1 | · | 92 | 85 | ·
N#Cc1nc(COc2ccc(-c3ccccc3)cc2)oc1NCCCN1CCOCC1 | 103 | 1 | 25 | 6.3* | 49 | 33
Cn1c(=O)n(CCc2ccccc2)c(=O)c2c1nc1n2CCCN1Cc1ccccc1 | 83 | 0 | 52 | 71 | 27* | 35
Cc1cc(C)n(CCc2nc(-c3ccc(-c4ccccc4)cc3)cs2)n1 | · | -1 | 16 | · | · | 21
CCc1ccc(-c2nc(CN3CCC(C(=O)N4CCN(c5ccccn5)CC4)CC3)c(C)o2)cc1 | 96 | 0 | 1.9* | 31 | 39* | 1.1*
N=c1c(S(=O)(=O)c2ccccc2)cc2c(=O)n3ccccc3nc2n1Cc1ccco1 | 76 | 0 | 7 | 87 | 11* | 4
CN(CCc1ccccn1)S(=O)(=O)c1ccc(F)cc1 | 96 | -3 | 92 | 110 | 89 | 95
O=C(CSc1nnc(SCc2ccc(Cl)cc2)s1)N/N=C/c1c[nH]c2ccccc12 | · | -6 | 5.2* | · | · | 14
O=C(Nc1ccc([N+](=O)[O-])cc1)Nc1ccc(OC(F)F)c(Cl)c1 | · | -3 | 1.0* | · | · | 1.1*
CCn1c(/N=C/c2ccccc2NS(=O)(=O)c2ccc(C)cc2)nc2ccccc21 | · | -7 | 70 | · | · | 68
Cc1cc(C(=O)N/N=C/c2ccc(Cl)c([N+](=O)[O-])c2)c(C)n1-c1ccc(F)cc1 | · | · | 3.1* | · | · | 2.5*
Cc1cc(NC(=O)c2ccc(S(=O)(=O)N3CCOCC3)cc2)nc2c1c(=O)oc1ccccc12 | · | · | 96 | · | · | 81
Cc1cccc(N(C(=O)C(F)(F)F)C(C(=O)NC2CCCCC2)c2cccs2)c1 (centres undefined) | · | · | 87 | · | · | 90
CCC(=O)OCCNc1cc(Sc2nccn2C)c2nonc2c1[N+](=O)[O-] | · | -9 | 1.6* | · | · | 1.7*
Cc1ccc(S(=O)(=O)Oc2ccc(/C=C(/NC(=O)c3ccccc3)C(=O)Nc3ccccc3)cc2)cc1 | 104 | 4 | 86 | 82 | 32* | 94
C(=C\c1ccccc1)/CSc1nnc(-c2cnccn2)n1Cc1ccco1 | 87 | · | 61 | 62 | 29* | 67
CN(C1=C(NC(=O)c2ccc(Cl)cc2)C(=O)c2ccccc2C1=O)c1ccccc1 | · | -7 | 1.6* | · | · | 1.6*
COc1ccc(C(N)=S)cc1 | · | -4 | 83 | · | · | 89
COc1ccc(N(CC(=O)NCc2cccnc2)S(=O)(=O)c2c(C)nn(C)c2C)cc1 | 104 | -1 | 89 | 104 | 98 | 80
CN(C)c1ccc(-c2nn3c(-c4ccc(Cl)cc4Cl)nnc3s2)cc1 | 85 | -5 | 34 | 45 | 14* | 35
SMILES | Lung fibro prol | Phagocytosis inh | bCat KO growth | HUVEC prolif 384 | H69AR growth 86K | PTEN del growth
N#CC1=C(N)Oc2c(oc(CO)cc2=O)C12C(=O)Nc1ccc(Cl)cc12 (centres undefined) | 103 | -1 | 93 | 102 | 83 | 100
O=C(CCCc1nc2ccccc2s1)NC(c1ccccc1)c1ccccc1 | · | -15 | 89 | · | · | 85
Cc1cc(C)c2c(n1)nn1c(NCCN3CCOCC3)cc(C)nc21 | 105 | -1 | 90 | 94 | 88 | 88
O=C(COC(=O)CC(c1ccccc1)c1ccccc1)Nc1c(F)cccc1F | · | -5 | 86 | · | · | 89
CC(C)c1ccc(CN2CC(C(=O)O)CC2=O)cc1 (centres undefined) | 106 | 0 | 95 | 106 | 109 | 98
Cc1cc(NC(=O)CN2CCN(c3ccccc3F)CC2)nc2c1c(=O)oc1ccccc12 | 91 | · | · | 53 | 34* | ·
CCCc1nc2sc3c(SCC(=O)NCc4ccco4)ncnc3c2c2c1CCC2 | 95 | -1 | 30 | 58 | 8.6* | 27
CC(C)(C)NC(=O)/C(=C\C=C\c1ccccc1)NC(=O)c1ccc([N+](=O)[O-])cc1 | · | -10 | 92 | · | · | 88
Cn1ncc(C#N)c1NC(=O)c1nn2cccnc2c1Cl | 101 | -4 | 103 | 99 | 90 | 97
COCCn1c(SCC(=O)N2CCCc3ccccc32)nc2cccnc21 | 108 | -2 | 77 | 87 | 19* | 81
COc1ccc(-c2ccc(C#N)c(SCC(=O)Nc3sc4c(c3C#N)CCC4)n2)cc1OC | 68 | 0 | 49 | 8.7* | 1.0* | 62
O=C(NCc1ccco1)c1ccc(Cn2c(=O)c3ccccc3n(Cc3cccc(Cl)c3)c2=O)cc1 | 68 | · | 61 | 62 | 31* | 63
CCC1C/C(=C\c2cccnc2)C(=O)/C(=C/c2cccnc2)C1 (centres undefined) | · | -4 | 2.2* | · | · | 1.5*
N#CC(C#N)=C1C=CC=CN1/C(=C\c1ccco1)C(=O)c1ccc(Cl)cc1 | · | · | 2.4* | · | · | 2.2*
Cc1nnc(SCc2nc3ccccc3s2)n1-c1ccccc1 | 92 | · | 89 | 98 | 77 | 82
Cc1sc2nc(CSCC(=O)Nc3ccccc3C#N)[nH]c(=O)c2c1C | · | -2 | 97 | · | · | 96
CSc1ccc(-c2nc3cnccn3c2Nc2ccc3c(c2)OCO3)cc1 | · | -1 | 38 | · | · | 33
CN(C)c1ccc(-c2nnn(CC(=O)N3c4ccccc4CCc4ccccc43)n2)cc1 | 99 | 0 | 79 | 94 | 39* | 87
N#Cc1nc(-c2ccco2)oc1N1CCC(Cc2ccccc2)CC1 | 105 | -1 | 84 | 104 | 99 | 80
COc1cc(/C=C/C(=O)N2C(=O)c3cccc(N)c3C2=O)cc(OC)c1OC | · | -3 | 4.5* | · | · | 9
O=C(Nc1ccc(Cl)c(Cl)c1)Nc1ccc(Br)cc1F | · | · | 4.9* | · | · | 4
COc1ccc(S(=O)(=O)Nc2cc(C)ccn2)cc1 | 100 | · | 105 | 94 | 109 | 102
O=C(/C=C/c1cccc([N+](=O)[O-])c1)Nc1cccc(NC(=O)c2cccs2)c1 | · | -3 | 65 | · | · | 54
COc1cc(S(=O)(=O)NCc2ccccc2)ccc1F | 101 | 0 | 93 | 106 | 103 | 98
Cc1ccccc1CSc1ccc(-c2ccc3c(c2)OCO3)nn1 | · | -9 | 99 | · | · | 89
COc1cc([C@H]2c3[nH]c4ccccc4c3C[C@H]3C(=O)N4[C@@H](c5cc(OC)c(OC)c(OC)c5)c5[nH]c6ccccc6c5C[C@H]4C(=O)N23)cc(OC)c1OC | · | · | 3.0* | · | · | 1.8*

Assay outcomes deposited in PubChem by several laboratories.
